From ChEMBL document CHEMBL4196166 (J Med Chem, 2018)
Calls of active or inactive are those of the source. The rule behind the calls is not given here.

Experiments:
[1] = target: ENaC beta subunit (epithelial sodium channel subunit beta) (Homo sapiens, UniProt P51168); experiment: Inhibition of S-3969-stimulated recombinant human ENaC beta subunit expressed in HEK293 cells at 10 uM preincubated for 5 mins followed by S-3969 stimulation by FLIPR assay; format: cell-based; conditions: HEK293 cells expressing recombinant human ENaC beta subunit
Sequence of ENaC beta subunit (epithelial sodium channel subunit beta) (P51168 whole entry): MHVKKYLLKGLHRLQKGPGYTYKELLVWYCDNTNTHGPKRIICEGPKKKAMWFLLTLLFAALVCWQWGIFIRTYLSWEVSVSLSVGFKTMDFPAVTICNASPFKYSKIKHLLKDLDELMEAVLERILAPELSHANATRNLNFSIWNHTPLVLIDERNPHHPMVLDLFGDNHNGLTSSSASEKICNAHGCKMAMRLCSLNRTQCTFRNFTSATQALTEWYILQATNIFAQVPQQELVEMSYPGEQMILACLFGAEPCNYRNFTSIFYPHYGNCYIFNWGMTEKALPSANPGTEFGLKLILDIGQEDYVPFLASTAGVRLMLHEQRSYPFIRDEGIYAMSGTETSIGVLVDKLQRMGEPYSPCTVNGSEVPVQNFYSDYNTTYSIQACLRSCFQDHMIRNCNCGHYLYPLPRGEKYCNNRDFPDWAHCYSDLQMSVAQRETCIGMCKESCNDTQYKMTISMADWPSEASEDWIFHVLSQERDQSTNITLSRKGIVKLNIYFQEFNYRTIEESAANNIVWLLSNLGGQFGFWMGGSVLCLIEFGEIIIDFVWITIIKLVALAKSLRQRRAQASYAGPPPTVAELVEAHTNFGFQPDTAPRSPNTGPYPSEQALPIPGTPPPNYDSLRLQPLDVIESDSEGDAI
How it was run: (§1)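 HEK-293 cells transfected with human ENaC α, β and γ cDNA together, plated at 20 000 cells/well, incubated overnight at 37 °C. Loaded with membrane-potential red dye for 30 min at 37 °C. Compound preincubated 5 min in HEPES-buffered salt solution (pH 7.4, 0.3% DMSO), then stimulated with 1 µM S-3969, read on FLIPR. Signal normalized to agonist alone (100%) and agonist plus 30 µM benzamil (0%). n = 4 wells.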

[2] = target: ENaC alpha subunit (epithelial sodium channel subunit alpha) (Homo sapiens, UniProt P37088); experiment: Inhibition of S-3969-stimulated recombinant human ENaC alpha subunit expressed in HEK293 cells at 10 uM preincubated for 5 mins followed by S-3969 stimulation by FLIPR assay; format: cell-based; conditions: HEK293 cells expressing recombinant human ENaC alpha subunit; how it was run: as §1
Sequence of ENaC alpha subunit (epithelial sodium channel subunit alpha) (P37088 whole entry): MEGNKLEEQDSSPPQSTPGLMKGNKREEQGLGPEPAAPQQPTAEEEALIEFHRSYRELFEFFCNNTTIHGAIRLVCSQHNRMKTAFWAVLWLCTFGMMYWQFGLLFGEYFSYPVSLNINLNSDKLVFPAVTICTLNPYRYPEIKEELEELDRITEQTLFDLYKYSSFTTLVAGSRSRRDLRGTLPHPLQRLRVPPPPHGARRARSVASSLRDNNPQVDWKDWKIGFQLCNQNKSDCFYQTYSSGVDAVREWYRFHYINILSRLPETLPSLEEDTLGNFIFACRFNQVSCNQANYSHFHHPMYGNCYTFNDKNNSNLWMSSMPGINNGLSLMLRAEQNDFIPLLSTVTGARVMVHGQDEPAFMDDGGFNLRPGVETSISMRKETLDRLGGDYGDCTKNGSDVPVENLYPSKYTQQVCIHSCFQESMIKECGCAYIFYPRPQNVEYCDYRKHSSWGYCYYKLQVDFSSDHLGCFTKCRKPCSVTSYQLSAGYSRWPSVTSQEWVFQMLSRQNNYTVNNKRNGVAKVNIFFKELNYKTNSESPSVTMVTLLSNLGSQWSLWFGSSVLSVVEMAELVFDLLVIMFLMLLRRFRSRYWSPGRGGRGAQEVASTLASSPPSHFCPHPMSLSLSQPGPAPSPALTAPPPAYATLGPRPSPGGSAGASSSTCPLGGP

HT-1080 = experiment: Antimetastatic activity against luciferase-tagged human HT1080 cells xenografted in NOD.Cg-Prkdc<scid>-IL2rg<tm1Wjl>SzJAusb mouse assessed as inhibition of late-stage lung metastasis at 7.5 mg/kg/day, ip administered from day -1 to day 20 measured day 21
[3] = target: ENaC gamma subunit (epithelial sodium channel subunit gamma) (Homo sapiens, UniProt P51170); experiment: Inhibition of S-3969-stimulated recombinant human ENaC gamma subunit expressed in HEK293 cells at 10 uM preincubated for 5 mins followed by S-3969 stimulation by FLIPR assay; format: cell-based; conditions: HEK293 cells expressing recombinant human ENaC gamma subunit; how it was run: as §1
Sequence of ENaC gamma subunit (epithelial sodium channel subunit gamma) (P51170 whole entry): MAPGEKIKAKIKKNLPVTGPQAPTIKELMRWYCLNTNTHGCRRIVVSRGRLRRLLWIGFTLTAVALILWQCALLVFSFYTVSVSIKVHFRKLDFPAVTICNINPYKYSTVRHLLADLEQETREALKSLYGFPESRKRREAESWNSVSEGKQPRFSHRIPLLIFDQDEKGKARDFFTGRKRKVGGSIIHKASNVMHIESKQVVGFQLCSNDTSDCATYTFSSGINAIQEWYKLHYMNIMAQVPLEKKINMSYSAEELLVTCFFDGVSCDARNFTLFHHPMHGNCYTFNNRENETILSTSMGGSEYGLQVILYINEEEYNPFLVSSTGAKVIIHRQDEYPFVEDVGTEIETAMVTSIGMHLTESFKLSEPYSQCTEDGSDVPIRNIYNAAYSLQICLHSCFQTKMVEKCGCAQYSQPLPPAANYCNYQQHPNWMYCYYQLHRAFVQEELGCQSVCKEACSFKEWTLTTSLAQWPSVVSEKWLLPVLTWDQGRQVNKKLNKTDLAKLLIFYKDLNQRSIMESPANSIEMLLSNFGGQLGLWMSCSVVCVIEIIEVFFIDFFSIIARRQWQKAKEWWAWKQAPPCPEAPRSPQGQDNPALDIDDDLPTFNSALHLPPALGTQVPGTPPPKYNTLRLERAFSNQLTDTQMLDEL

Question: How did the inhibition at 5 min, 10 µM [1] turn out when `N=C(N)NC(=O)c1nc(Cl)c(N)nc1N` [AMILORIDE] was run?
Answer: The inhibition at 5 min, 10 µM was 68%.

Question: What about the inhibition at 5 min, 10 µM [2] of the same molecule?
Answer: The inhibition at 5 min, 10 µM was 68%.

Question: And the inhibition (HT-1080)?
Answer: The inhibition was “inactive”.

Question: And the inhibition at 5 min, 10 µM [3]?
Answer: The inhibition at 5 min, 10 µM was 68%.
